For data set [1], the target named is T1, Cannabinoid receptor 2 (Homo sapiens, UniProt P34972). Put plainly: Displacement of [3H]-CP-55940 from human CB2 receptor expressed in CHO cell membranes at 10 uM after 1 hr by beta-counting analysis. The procedure, abridged:
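Competition binding to hCB2-CHO membranes (40 μg) with [3H]-CP-55,940 1 nM in Tris-HCl/MgCl2/EDTA/0.5% BSA buffer, pH 7.4, 1 h at 30°C. Final DMSO was below 0.1%. Filtration on GF/B, then β-count; HU-210 10 µM defined nonspecific binding. Compounds were first screened at 10 μM.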
A general note: Displacement assays read how much labelled ligand stays bound in the presence of the test substance.

In data set [2] the target is T1, Cannabinoid receptor 2. Put plainly: Displacement of [3H]-CP-55940 from human CB2 receptor expressed in CHO cell membranes after 1 hr by beta-counting analysis.
The target in data set [3] is T2, Cannabinoid receptor 1 (Homo sapiens, UniProt P21554). Put plainly: Agonist activity at human CB1 receptor.
In data set [4] the target is T1, Cannabinoid receptor 2. Put plainly: Agonist activity at human CB2 receptor.
In the next data set the test system is HT-29. Put plainly: Cytotoxicity against human HT-29 cells at 10 uM after 72 hrs by MTS assay relative to control. Type of data set: cell-based. To be noted: ht-29, 72 h. Put shortly: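 HT29 cells were grown in DMEM-Glutamax with 10% FBS at 37°C and 5% CO2. They were seeded at 3000 cells/well in triplicate and allowed 24 h. Compounds were added at 10 μM with DMSO below 0.1%, for 72 h. Read-out was the MTS colorimetric test, given as % proliferation inhibition from ≥4 experiments in duplicate.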

For data set [5], the target named is T1, Cannabinoid receptor 2. Put plainly: Agonist activity at human CB2 receptor expressed in CHO cell membranes assessed as [35S]GTPgammaS binding after 1 hr by beta-counting analysis. In kind it is functional. (In general: Binding of GTPγS marks nucleotide exchange on a G protein.)
The species entered for a further data set is Homo sapiens. Put plainly: Selectivity index, ratio of Ki for human CB1 receptor expressed in CHO cell membranes to Ki for human CB2 receptor expressed in CHO cell membranes. Type of data set: cell-based.
Data set [6] concerns the target T1, Cannabinoid receptor 2. The experiment in a line: Agonist activity at human CB2 receptor expressed in CHO cell membranes assessed as [35S]GTPgammaS binding after 1 hr by beta-counting analysis relative to control. In kind it is functional. The procedure, abridged: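 Membranes from hCB2-CHO cells, 40 μg protein, in 50 mM Tris-HCl, 3 mM MgCl2, 1 mM EDTA, 100 mM NaCl, 0.1% BSA, pH 7.4, with 20 μM GDP. [35S]-GTPγS was 0.05 nM final, 1 h at 30°C. Filtration on GF/B, then β-counting. Nonspecific binding was set with 100 μM Gpp(NH)p.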

The target in data set [7] is T2, Cannabinoid receptor 1. The experiment in a line: Displacement of [3H]-CP-55940 from human CB1 receptor expressed in CHO cell membranes after 1 hr by beta-counting analysis.

pEC50, pKi: −log10 of the molar value.

T1 sequence (P34972 whole entry): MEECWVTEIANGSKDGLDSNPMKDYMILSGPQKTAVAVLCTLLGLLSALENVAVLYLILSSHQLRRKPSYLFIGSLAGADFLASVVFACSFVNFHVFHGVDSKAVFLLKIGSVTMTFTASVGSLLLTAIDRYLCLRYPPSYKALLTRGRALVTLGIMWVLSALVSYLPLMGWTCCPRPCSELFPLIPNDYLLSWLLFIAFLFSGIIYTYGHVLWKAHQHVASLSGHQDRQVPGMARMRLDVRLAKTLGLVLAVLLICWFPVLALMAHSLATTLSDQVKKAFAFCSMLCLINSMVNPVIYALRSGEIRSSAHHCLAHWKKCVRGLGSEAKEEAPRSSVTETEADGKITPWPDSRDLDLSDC
T2 sequence (P21554 whole entry): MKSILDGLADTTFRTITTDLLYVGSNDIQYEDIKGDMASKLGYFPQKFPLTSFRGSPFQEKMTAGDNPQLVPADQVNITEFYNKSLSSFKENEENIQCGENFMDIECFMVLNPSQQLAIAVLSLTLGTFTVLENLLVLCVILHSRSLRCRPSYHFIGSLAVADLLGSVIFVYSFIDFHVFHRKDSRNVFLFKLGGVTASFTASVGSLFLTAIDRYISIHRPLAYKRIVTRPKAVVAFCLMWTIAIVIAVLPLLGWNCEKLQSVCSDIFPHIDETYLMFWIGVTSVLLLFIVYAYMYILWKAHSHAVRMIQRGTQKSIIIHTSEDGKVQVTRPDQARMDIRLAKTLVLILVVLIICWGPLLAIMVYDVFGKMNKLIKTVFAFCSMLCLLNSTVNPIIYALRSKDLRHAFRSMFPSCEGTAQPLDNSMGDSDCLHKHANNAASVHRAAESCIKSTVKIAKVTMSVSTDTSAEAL

On Cannabinoid receptor 2 [1], `CCCCCn1c(=O)oc2cc(C(=O)C34CC5CC(CC(C5)C3)C4)ccc21` registered an inhibition of over 60%. The pKi at Cannabinoid receptor 2 [2] was under 6.00.
Consider `CCS(=O)(=O)Nc1ccc2c(c1)nc(C(C)(C)C)n2CC1CCC(F)(F)CC1`, for which the values for the negative-log Ki (pKi) at Cannabinoid receptor 1 [3] and on Cannabinoid receptor 2 [4] were 7.93 and 9.06, respectively.
`CCCCCn1c(=O)oc2cc(C(=O)C3C(C)(C)C3(C)C)ccc21` came in with an inhibition at Cannabinoid receptor 2 [1] of over 60%. On Cannabinoid receptor 2 [2], this compound had a pKi of under 6.00.
The matching figures for `CCCCCn1c(=O)sc2ccc(C(=O)C34CC5CC(CC(C5)C3)C4)cc21`: over 60% and 6.28.
On the same counts, the results for `CCCCCn1c(=O)sc2ccc(C(=O)C3CCCCC3)cc21` are over 60% and under 6.00.
In the case of `CCCCn1c(=O)sc2cc(C(=O)C34CC5CC(CC(C5)C3)C4)ccc21`, in the data set on HT-29, the Activity turned out to be 0%. For the same compound, on Cannabinoid receptor 2 [5], the negative-log EC50 (pEC50) was 6.82. The inhibition on Cannabinoid receptor 2 [1] was over 60%. Also, the negative-log Ki (pKi) was 7.59 on Cannabinoid receptor 2 [2] and 6.11 at Cannabinoid receptor 1 [7]. Further, the Ratio Ki in the data set filed under Homo sapiens came to 30. Besides, the maximal response (Emax) at Cannabinoid receptor 2 [6] came to 152%.
In turn, `CCCCCn1c(=O)sc2cc(C(O)C34CC5CC(CC(C5)C3)C4)ccc21` (stereo not drawn) had an inhibition at Cannabinoid receptor 2 [1] of over 60%. Also, the negative-log Ki (pKi) was 6.57 on Cannabinoid receptor 2 [2] and under 6.00 at Cannabinoid receptor 1 [7]. Besides, the Ratio Ki in the data set filed under Homo sapiens was over 4.
As to `CCCCCn1c(=O)sc2cc(C(OC)C34CC5CC(CC(C5)C3)C4)ccc21` (stereo not drawn), on Cannabinoid receptor 2 [1], the inhibition is over 60%. Besides, the negative-log Ki (pKi) is 6.46 at Cannabinoid receptor 2 [2] and under 6.00 at Cannabinoid receptor 1 [7]. Besides, the Ratio Ki in the data set listed under Homo sapiens is over 3.
The compound `CCCCCn1c(=O)sc2cc(NC(=O)C34CC5CC(CC(C5)C3)C4)ccc21` returned an inhibition at Cannabinoid receptor 2 [1] of over 60%. This compound gave a negative logarithm of the Ki (pKi) on Cannabinoid receptor 2 [2] of under 6.00.
Take `Cc1c(C(=O)c2cccc3ccccc23)c2cccc3c2n1[C@H](CN1CCOCC1)CO3`: the maximum response (Emax) on Cannabinoid receptor 2 [6] was 181%.
The compound `CCCCCn1c(=O)sc2ccc(C(=O)C3C(C)(C)C3(C)C)cc21` showed an inhibition at Cannabinoid receptor 2 [1] of over 60%. Moreover, the pKi on Cannabinoid receptor 2 [2] was under 6.00.
Turning to `CCCCCn1c(=O)sc2cc(CC34CC5CC(CC(C5)C3)C4)ccc21`, the inhibition on Cannabinoid receptor 2 [1] was over 60%. In addition, the results for the pKi on Cannabinoid receptor 2 [2] and on Cannabinoid receptor 1 [7] were 6.84 and 6.23, respectively. The Ratio Ki in the data set listed under Homo sapiens was 4.
Take `CCCCCn1c(=O)sc2cc(C(=O)C3CCCC3)ccc21`: at Cannabinoid receptor 2 [1], the inhibition is over 60%. For the same compound, the pKi was 6.68 on Cannabinoid receptor 2 [2] and under 6.00 on Cannabinoid receptor 1 [7]. Moreover, the Ratio Ki in the data set filed under Homo sapiens is over 5.

What is called inhibition is the relative decrease from the control value, in per cent. Higher therefore signals a response far below the control. As usually defined, the pKi is −log10 of the Ki, conventionally taken in molar units. A higher pKi goes with a low Ki. A word on the pEC50: it is the negative decadic logarithm of the EC50, by convention in mol/L. Usually Emax stands for the greatest response seen or fitted, relative to the assay's reference.

Source of the values: ChEMBL document CHEMBL4480384, “Benzo[d]thiazol-2(3H)-ones as new potent selective CB2 agonists with anti-inflammatory properties” (Eur J Med Chem, 2019).
